How the values were obtained:
CAKI-1 = assay: Growth inhibition of human Caki1 cells after 48 hrs by sulforhodamine B assay; format: functional; conditions: CAKI-1, 48 h
How it was run: (§1)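 NCI screen panel. Five 10-fold concentrations from 10^-4 to 10^-8 M. Exposure for the last 48 h of a 72 h incubation. Growth estimated by sulforhodamine B protein assay. GI50 is the concentration giving 50% growth inhibition. Where that level was not reached or was exceeded, the value is given as above or below the highest or lowest concentration tested.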

SNB-19 = assay: Growth inhibition of human SNB19 cells after 48 hrs by sulforhodamine B assay; format: functional; conditions: SNB-19, 48 h
How it was run: (§2)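 NCI in vitro panel screen. Compounds tested at five 10-fold dilutions, 10^-4 to 10^-8 M. Cells in 96-well plates were exposed for the last 48 h of a 72 h incubation. Viability/growth was read by sulforhodamine B protein assay. GI50 is the concentration giving 50% growth inhibition. Values beyond the tested range are reported as greater or less than the maximum or minimum concentration.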

ACHN = assay: Growth inhibition of human ACHN cells after 48 hrs by sulforhodamine B assay; format: functional; how it was run: as §1
A549 = assay: Growth inhibition of human A549 cells after 48 hrs by sulforhodamine B assay; format: functional; conditions: A549, 48 h; how it was run: as §1
SK-MEL-5 = assay: Growth inhibition of human SK-MEL-5 cells after 48 hrs by sulforhodamine B assay; format: functional; conditions: SK-MEL-5, 48 h; how it was run: as §1
MT4 = assay: Antiproliferative activity against human MT4 cells assessed as reduction of growth by MTT assay; format: functional, cell-based
How it was run: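 MT-4 lymphoblastoid T cells (ATCC) in RPMI 1640 with 10% FCS, penicillin/streptomycin, checked for mycoplasma. 1 × 10⁴ mock-infected cells per well with serial dilutions from a 100 mM DMSO stock. Incubated 4 days at 37 °C, viable cells counted by MTT. IC50 versus untreated controls by linear regression. Mean of three separate experiments.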

UACC-62 = assay: Growth inhibition of human UACC62 cells after 48 hrs by sulforhodamine B assay; format: functional; conditions: UACC-62, 48 h; how it was run: as §2
OVCAR-3 = assay: Growth inhibition of human OVCAR-3 cells after 48 hrs by sulforhodamine B assay; format: functional; conditions: OVCAR-3, 48 h; how it was run: as §1
EKVX = assay: Growth inhibition of human EKVX cells after 48 hrs by sulforhodamine B assay; format: functional; how it was run: as §1
NCI-H460 = assay: Growth inhibition of human NCI-H460 cells after 48 hrs by sulforhodamine B assay; format: functional; conditions: NCI-H460, 48 h; how it was run: as §1
SF-295 = assay: Growth inhibition of human SF295 cells after 48 hrs by sulforhodamine B assay; format: functional; conditions: SF-295, 48 h; how it was run: as §1
[1] = Growth inhibition of human […] cells after 48 hrs by sulforhodamine B assay; format: functional; how it was run: as §1
IGROV-1 = assay: Growth inhibition of human IGROV1 cells after 48 hrs by sulforhodamine B assay; format: functional; conditions: IGROV-1, 48 h; how it was run: as §1
PC-3 = assay: Growth inhibition of human PC3 cells after 48 hrs by sulforhodamine B assay; format: functional; conditions: PC-3, 48 h; how it was run: as §1
MOLT-4 = assay: Growth inhibition of human MOLT4 cells after 48 hrs by sulforhodamine B assay; format: functional; conditions: MOLT-4, 48 h; how it was run: as §1
MCF7 = assay: Growth inhibition of human MCF7 cells after 48 hrs by sulforhodamine B assay; format: functional; conditions: MCF7, 48 h; how it was run: as §1
RXF 393 = assay: Growth inhibition of human RXF393 cells after 48 hrs by sulforhodamine B assay; format: functional; conditions: RXF 393, 48 h; how it was run: as §1
T47D = assay: Growth inhibition of human T47D cells after 48 hrs by sulforhodamine B assay; format: functional; how it was run: as §2
SF-268 = assay: Growth inhibition of human SF268 cells after 48 hrs by sulforhodamine B assay; format: functional; conditions: SF-268, 48 h; how it was run: as §1
786-0 = assay: Growth inhibition of human 786-0 cells after 48 hrs by sulforhodamine B assay; format: functional; conditions: 786-0, 48 h; how it was run: as §1
HCT-15 = assay: Growth inhibition of human HCT15 cells after 48 hrs by sulforhodamine B assay; format: functional; conditions: HCT-15, 48 h; how it was run: as §1
SW-620 = assay: Growth inhibition of human SW620 cells after 48 hrs by sulforhodamine B assay; format: functional; conditions: SW-620, 48 h; how it was run: as §2
Malme-3M = assay: Growth inhibition of human MALME-3M cells after 48 hrs by sulforhodamine B assay; format: functional; how it was run: as §1
SK-OV-3 = assay: Growth inhibition of human SKOV3 cells after 48 hrs by sulforhodamine B assay; format: functional; conditions: SK-OV-3, 48 h; how it was run: as §1
LOX IMVI = assay: Growth inhibition of human LOXIMVI cells after 48 hrs by sulforhodamine B assay; format: functional; how it was run: as §1
U-251 = assay: Growth inhibition of human U251 cells after 48 hrs by sulforhodamine B assay; format: functional; conditions: U-251, 48 h; how it was run: as §2
KM12 = assay: Growth inhibition of human KM12 cells after 48 hrs by sulforhodamine B assay; format: functional; conditions: KM12, 48 h; how it was run: as §1
NCI-H23 = assay: Growth inhibition of human NCI-H23 cells after 48 hrs by sulforhodamine B assay; format: functional; conditions: NCI-H23, 48 h; how it was run: as §1
SK-MEL-2 = assay: Growth inhibition of human SK-MEL-2 cells after 48 hrs by sulforhodamine B assay; format: functional; conditions: SK-MEL-2, 48 h; how it was run: as §1
SR = assay: Growth inhibition of human SR cells after 48 hrs by sulforhodamine B assay; format: functional; how it was run: as §2
OVCAR-4 = assay: Growth inhibition of human OVCAR4 cells after 48 hrs by sulforhodamine B assay; format: functional; conditions: OVCAR-4, 48 h; how it was run: as §1
OVCAR-8 = assay: Growth inhibition of human OVCAR8 cells after 48 hrs by sulforhodamine B assay; format: functional; conditions: OVCAR-8, 48 h; how it was run: as §1
NCI-H522 = assay: Growth inhibition of human NCI-H522 cells after 48 hrs by sulforhodamine B assay; format: functional; conditions: NCI-H522, 48 h; how it was run: as §1
HL-60(TB) = assay: Growth inhibition of human HL-60(TB) cells after 48 hrs by sulforhodamine B assay; format: functional; conditions: HL-60, 48 h
How it was run: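 NCI 60-cell-line screen protocol: cells exposed to compound at five 10-fold dilutions from 10^-4 to 10^-8 M for the last 48 h of a 72 h incubation. Sulforhodamine B protein assay estimated viability/growth. GI50 (50% growth inhibition) derived; where not reached or exceeded, reported as greater or less than the highest or lowest concentration tested.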

UO-31 = assay: Growth inhibition of human UO31 cells after 48 hrs by sulforhodamine B assay; format: functional; conditions: UO-31, 48 h; how it was run: as §2
SN12C = assay: Growth inhibition of human SN12C cells after 48 hrs by sulforhodamine B assay; format: functional; how it was run: as §2
MDA-MB-231 = assay: Growth inhibition of human MDA-MB-231 cells after 48 hrs by sulforhodamine B assay; format: functional; conditions: MDA-MB-231, 48 h; how it was run: as §1
HCT-116 = assay: Growth inhibition of human HCT116 cells after 48 hrs by sulforhodamine B assay; format: functional; conditions: HCT-116, 48 h; how it was run: as §1
HT-29 = assay: Growth inhibition of human HT-29 cells after 48 hrs by sulforhodamine B assay; format: functional; conditions: HT-29, 48 h; how it was run: as §1
CCRF-CEM = assay: Growth inhibition of human CCRF-CEM cells after 48 hrs by sulforhodamine B assay; format: functional; how it was run: as §1
BT-549 = assay: Growth inhibition of human BT549 cells after 48 hrs by sulforhodamine B assay; format: functional; conditions: BT-549, 48 h; how it was run: as §1
K562 = assay: Growth inhibition of human K562 cells after 48 hrs by sulforhodamine B assay; format: functional; conditions: K562, 48 h; how it was run: as §1
NCI-H322M = assay: Growth inhibition of human NCI-H322M cells after 48 hrs by sulforhodamine B assay; format: functional; how it was run: as §1
DU-145 = assay: Growth inhibition of human DU145 cells after 48 hrs by sulforhodamine B assay; format: functional; conditions: DU-145, 48 h; how it was run: as §1
HOP-62 = assay: Growth inhibition of human HOP62 cells after 48 hrs by sulforhodamine B assay; format: functional; conditions: HOP-62, 48 h; how it was run: as §1
HOP-92 = assay: Growth inhibition of human HOP92 cells after 48 hrs by sulforhodamine B assay; format: functional; conditions: HOP-92, 48 h; how it was run: as §1
SK-MEL-28 = assay: Growth inhibition of human SK-MEL-28 cells after 48 hrs by sulforhodamine B assay; format: functional; conditions: SK-MEL-28, 48 h; how it was run: as §1
MDA-MB-435 = assay: Growth inhibition of human MDA-MB-435 cells after 48 hrs by sulforhodamine B assay; format: functional; conditions: MDA-MB-435, 48 h; how it was run: as §1
COLO 205 = assay: Growth inhibition of human COLO205 cells after 48 hrs by sulforhodamine B assay; format: functional; conditions: COLO 205, 48 h; how it was run: as §1
SF-539 = assay: Growth inhibition of human SF539 cells after 48 hrs by sulforhodamine B assay; format: functional; conditions: SF-539, 48 h; how it was run: as §1
TK-10 = assay: Growth inhibition of human TK10 cells after 48 hrs by sulforhodamine B assay; format: functional; conditions: TK-10, 48 h; how it was run: as §2
SNB-75 = assay: Growth inhibition of human SNB75 cells after 48 hrs by sulforhodamine B assay; format: functional; conditions: SNB-75, 48 h; how it was run: as §2
M14 = assay: Growth inhibition of human M14 cells after 48 hrs by sulforhodamine B assay; format: functional; conditions: M14, 48 h; how it was run: as §1

For `N#C/C(=C\N1CCN(C(=O)c2ccco2)C1=S)C(=O)c1ccccc1`, the GI50 (CAKI-1) was 12.5 µM, the GI50 (SNB-19) was 39.7 µM and the GI50 (ACHN) was 16.6 µM. For the same molecule, the GI50 (A549) was 22 µM, the GI50 (SK-MEL-5) was 8.3 µM and the IC50 (MT4) was 3 µM. For the same molecule, the GI50 (UACC-62) was 12.9 µM, the GI50 (OVCAR-3) was 18.2 µM and the GI50 (EKVX) was 17.8 µM. For the same molecule, the GI50 (NCI-H460) was 9.5 µM, the GI50 (SF-295) was 43.6 µM and the GI50 [1] was 5.6 µM. For the same molecule, the GI50 (IGROV-1) was 19.4 µM, the GI50 (PC-3) was 31.7 µM and the GI50 (MOLT-4) was 43.7 µM. It also gave a GI50 (MCF7) of 4.5 µM, a GI50 (RXF 393) of 4.1 µM and a GI50 (T47D) of 7.2 µM. It also gave a GI50 (SF-268) of 31.2 µM, a GI50 (786-0) of 16.1 µM and a GI50 (HCT-15) of 5.7 µM. It also gave a GI50 (SW-620) of 5.9 µM, a GI50 (Malme-3M) of 30.7 µM and a GI50 (SK-OV-3) of 37.4 µM. It also gave a GI50 (LOX IMVI) of 17.9 µM, a GI50 (U-251) of 17 µM and a GI50 (KM12) of 6.5 µM. It also gave a GI50 (NCI-H23) of 15.2 µM, a GI50 (SK-MEL-2) of 3.7 µM and a GI50 (SR) of 2.8 µM. It also gave a GI50 (OVCAR-4) of 29.8 µM, a GI50 (OVCAR-8) of 25.4 µM and a GI50 (NCI-H522) of 3.7 µM. For the same molecule, the GI50 (HL-60(TB)) was 31.5 µM, the GI50 (UO-31) was 10.2 µM and the GI50 (SN12C) was 8.6 µM. For the same molecule, the GI50 (MDA-MB-231) was 13.7 µM, the GI50 (HCT-116) was 9.1 µM and the GI50 (HT-29) was 30.5 µM. It also gave a GI50 (CCRF-CEM) of 41.9 µM, a GI50 (BT-549) of 7.8 µM and a GI50 (K562) of 5.5 µM. It also gave a GI50 (NCI-H322M) of 23.4 µM, a GI50 (DU-145) of 5 µM and a GI50 (HOP-62) of 22 µM. It also gave a GI50 (HOP-92) of 26.9 µM, a GI50 (SK-MEL-28) of 28 µM and a GI50 (MDA-MB-435) of 11 µM. It also gave a GI50 (COLO 205) of 23.2 µM, a GI50 (SF-539) of 2.2 µM and a GI50 (TK-10) of 10.5 µM. It also gave a GI50 (SNB-75) of 68.2 µM and a GI50 (M14) of 14.9 µM.

— ChEMBL document CHEMBL1138555, “N-acylated and N,N'-diacylated imidazolidine-2-thione derivatives and N,N'-diacylated tetrahydropyrimidine-2(1H)-thione analogues: synthesis and antiproliferative activity” (Eur J Med Chem, 2009)
